In ChEMBL document CHEMBL1147733, “Design, synthesis, and biological evaluation of phosphinopeptides against Trypanosoma cruzi targeting trypanothione biosynthesis” (J Med Chem, 2006):
pIC50: −log10 of the molar value.

Tests used:
Trypanosoma cruzi [1] = assay: Inhibitory activity against Trypanosoma cruzi amastigotes; assay type: functional, organism-based; conditions: for pIC50: Trypanosoma cruzi
Summary of the method: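 Gamma-irradiated L6E9 myoblasts in DMEM/20% fetal calf serum, 24 h at 37 °C, then infected with 4.17 × 10⁶ trypomastigotes/well for 2 h (7% CO2). After washing, medium with 1 µCi/mL [5,6-³H]uracil and drug in ethanol added; TCA-precipitable ³H measured at day 3. Host toxicity up to 50 µM by phase-contrast microscopy; values are means of three experiments.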

Trypanosoma cruzi [2] = assay: Inhibitory activity against Trypanosoma cruzi Y epimastigotes; assay type: functional, organism-based
Summary of the method: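 Epimastigotes in sterile screw-cap tubes, drugs in absolute ethanol at 1, 5, 15 and 25 µg/mL, each in triplicate; ethanol-only control and medium blank. Growth read as absorbance at 600 nm against medium; percent inhibition = 100 − (ΔA_drug × 100)/ΔA_control, ΔA taken between start and end of culture.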

Compound | pIC50 (Trypanosoma cruzi [1]) | pIC50 (Trypanosoma cruzi [2]) | Inhibition (Trypanosoma cruzi [1]) [%]
CCCCCCP(=O)(O)CNC(=O)[C@H](CC(C)C)NC(=O)CCC(N)C(=O)O (some centres not stated) | < 4.30 | < 4.30 | 45
CCCCCCCP(=O)(O)CNC(=O)[C@H](CC(C)C)NC(=O)CCC(N)C(=O)O (some centres not stated) | < 4.30 | < 4.30 | 31
CC(C)C[C@H](NC(=O)CCC(N)C(=O)O)C(=O)NCP(C)(=O)O (some centres not stated) | < 4.30 | < 4.30 | 
N#CSCCOc1ccc(Oc2ccccc2)cc1 | 5.70 |  | 

Continued, in another order:

pIC50 (Trypanosoma cruzi [1]) | pIC50 (Trypanosoma cruzi [2]) | Compound | Inhibition (Trypanosoma cruzi [1]) [%]
< 4.30 | < 4.30 | CCCP(=O)(O)CNC(=O)[C@H](CC(C)C)NC(=O)CCC(N)C(=O)O (some centres not stated) | 
5.01 | < 4.30 | CCCCP(=O)(O)CNC(=O)[C@H](CC(C)C)NC(=O)CCC(N)C(=O)O (some centres not stated) | 
< 4.30 | < 4.30 | CCP(=O)(O)CNC(=O)[C@H](CC(C)C)NC(=O)CCC(N)C(=O)O (some centres not stated) | 
4.85 | < 4.30 | CCCCCP(=O)(O)CNC(=O)[C@H](CC(C)C)NC(=O)CCC(N)C(=O)O (some centres not stated) | 
